# Data as given in ChEMBL document CHEMBL3297684, “Discovery of biarylaminoquinazolines as novel tubulin polymerization inhibitors” (J Med Chem, 2014).
# Activity calls are given as the source filed them. The rule behind the calls is not given here.
# What was measured:
# [1] = molecular target: Fibroblast growth factor receptor 1 (Homo sapiens, UniProt P11362); test: Inhibition of FGFR1 (unknown origin) assessed as incorporation of [32P] gamma-ATP in to myelin basic protein after 30 mins by autoradiographic analysis
# Sequence of Fibroblast growth factor receptor 1 (P11362 whole entry): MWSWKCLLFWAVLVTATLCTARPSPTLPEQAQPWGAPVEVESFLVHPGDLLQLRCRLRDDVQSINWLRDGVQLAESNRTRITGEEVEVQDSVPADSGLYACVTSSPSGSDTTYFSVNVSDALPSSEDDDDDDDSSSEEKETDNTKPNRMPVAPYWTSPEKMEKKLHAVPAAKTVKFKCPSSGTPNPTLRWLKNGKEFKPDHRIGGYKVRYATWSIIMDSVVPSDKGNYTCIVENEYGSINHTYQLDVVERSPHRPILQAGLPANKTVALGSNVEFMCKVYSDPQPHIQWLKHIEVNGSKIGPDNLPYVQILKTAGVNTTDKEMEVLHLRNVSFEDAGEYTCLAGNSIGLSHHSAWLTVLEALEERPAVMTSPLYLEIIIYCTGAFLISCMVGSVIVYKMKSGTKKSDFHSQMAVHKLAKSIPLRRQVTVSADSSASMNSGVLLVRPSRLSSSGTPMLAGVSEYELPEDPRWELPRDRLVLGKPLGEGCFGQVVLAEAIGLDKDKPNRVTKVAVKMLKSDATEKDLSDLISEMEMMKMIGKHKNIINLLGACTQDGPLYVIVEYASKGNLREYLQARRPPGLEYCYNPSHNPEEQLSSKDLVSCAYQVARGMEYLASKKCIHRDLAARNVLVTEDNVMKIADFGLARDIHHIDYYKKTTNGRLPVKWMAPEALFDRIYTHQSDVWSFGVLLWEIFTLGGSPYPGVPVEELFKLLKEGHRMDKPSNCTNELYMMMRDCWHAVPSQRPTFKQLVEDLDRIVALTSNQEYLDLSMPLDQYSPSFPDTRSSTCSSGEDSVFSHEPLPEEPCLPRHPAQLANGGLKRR
# [2] = molecular target: Tubulin (Bos taurus, UniProt Q6B856+Q862L2+Q862F3); test: Inhibition of bovine brain tubulin polymerization after 20 mins by turbidimetry analysis
# Procedure, shortened: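 Electrophoretically homogeneous bovine brain tubulin at 10 μM (1.0 mg/mL) in 0.8 M monosodium glutamate, pH 6.6, with compound in 4% (v/v) DMSO. Preincubated 15 min at 30 °C without GTP, then chilled; 0.4 mM GTP added at 0 °C. Temperature raised to 30 °C and turbidity followed at 350 nm.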
# [3] = molecular target: Proto-oncogene tyrosine-protein kinase Src (Homo sapiens, UniProt P12931); test: Inhibition of Src (unknown origin) assessed as incorporation of [32P] gamma-ATP in to myelin basic protein after 30 mins by autoradiographic analysis
# Sequence of Proto-oncogene tyrosine-protein kinase Src (P12931 2-536 limits assumed): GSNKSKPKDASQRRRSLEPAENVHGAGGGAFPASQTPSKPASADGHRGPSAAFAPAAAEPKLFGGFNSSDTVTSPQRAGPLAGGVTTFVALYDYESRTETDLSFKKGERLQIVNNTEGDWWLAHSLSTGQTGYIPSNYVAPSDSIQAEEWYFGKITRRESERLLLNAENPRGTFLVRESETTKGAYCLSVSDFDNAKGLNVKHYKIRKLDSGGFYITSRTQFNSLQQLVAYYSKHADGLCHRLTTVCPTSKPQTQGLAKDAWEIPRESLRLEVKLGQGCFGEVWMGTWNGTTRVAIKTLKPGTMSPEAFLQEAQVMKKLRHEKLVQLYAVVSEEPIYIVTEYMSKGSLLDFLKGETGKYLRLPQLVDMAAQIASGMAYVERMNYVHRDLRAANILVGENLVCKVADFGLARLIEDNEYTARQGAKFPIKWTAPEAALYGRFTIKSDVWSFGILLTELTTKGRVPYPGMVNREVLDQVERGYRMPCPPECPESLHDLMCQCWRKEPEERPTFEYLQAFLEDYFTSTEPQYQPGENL
# [4] = molecular target: Epidermal growth factor receptor (Homo sapiens, UniProt P00533); test: Inhibition of EGFR (unknown origin) assessed as incorporation of [32P] gamma-ATP in to myelin basic protein after 30 mins by autoradiographic analysis
# Sequence of Epidermal growth factor receptor (P00533 whole entry): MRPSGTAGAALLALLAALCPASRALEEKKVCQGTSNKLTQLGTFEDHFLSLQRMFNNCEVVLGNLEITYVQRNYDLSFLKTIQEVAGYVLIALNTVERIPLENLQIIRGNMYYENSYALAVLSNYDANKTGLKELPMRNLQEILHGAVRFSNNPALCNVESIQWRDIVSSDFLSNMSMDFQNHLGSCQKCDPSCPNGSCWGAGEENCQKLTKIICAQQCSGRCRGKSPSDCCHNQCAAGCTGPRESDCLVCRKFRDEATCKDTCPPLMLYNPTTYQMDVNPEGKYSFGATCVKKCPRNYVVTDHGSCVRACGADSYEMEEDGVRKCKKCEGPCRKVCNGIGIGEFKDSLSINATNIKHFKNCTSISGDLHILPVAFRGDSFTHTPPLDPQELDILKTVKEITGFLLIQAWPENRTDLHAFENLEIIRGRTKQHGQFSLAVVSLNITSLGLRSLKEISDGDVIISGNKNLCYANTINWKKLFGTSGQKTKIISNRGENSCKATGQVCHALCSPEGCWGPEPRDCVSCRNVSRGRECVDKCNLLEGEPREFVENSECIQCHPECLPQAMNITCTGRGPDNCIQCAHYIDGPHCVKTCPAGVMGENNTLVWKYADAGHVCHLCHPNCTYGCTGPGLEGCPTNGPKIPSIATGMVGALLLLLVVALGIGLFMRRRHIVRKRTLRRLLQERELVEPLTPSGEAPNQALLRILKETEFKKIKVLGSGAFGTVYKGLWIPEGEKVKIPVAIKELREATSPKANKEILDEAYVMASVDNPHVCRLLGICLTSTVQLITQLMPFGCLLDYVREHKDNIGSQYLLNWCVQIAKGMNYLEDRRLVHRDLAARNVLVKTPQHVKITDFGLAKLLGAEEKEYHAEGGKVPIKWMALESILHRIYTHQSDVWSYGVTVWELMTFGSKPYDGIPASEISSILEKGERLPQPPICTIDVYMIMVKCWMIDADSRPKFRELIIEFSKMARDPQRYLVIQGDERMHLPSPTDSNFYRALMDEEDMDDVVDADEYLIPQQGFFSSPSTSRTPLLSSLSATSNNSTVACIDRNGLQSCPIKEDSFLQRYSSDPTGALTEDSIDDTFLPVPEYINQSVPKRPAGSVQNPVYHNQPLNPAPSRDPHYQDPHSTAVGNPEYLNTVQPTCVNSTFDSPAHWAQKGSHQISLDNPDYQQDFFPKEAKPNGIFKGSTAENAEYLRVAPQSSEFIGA
# [5] = molecular target: Tyrosine-protein kinase ABL1 (Homo sapiens, UniProt P00519); test: Inhibition of Abl1 (unknown origin) assessed as incorporation of [32P] gamma-ATP in to myelin basic protein after 30 mins by autoradiographic analysis
# Sequence of Tyrosine-protein kinase ABL1 (P00519 whole entry): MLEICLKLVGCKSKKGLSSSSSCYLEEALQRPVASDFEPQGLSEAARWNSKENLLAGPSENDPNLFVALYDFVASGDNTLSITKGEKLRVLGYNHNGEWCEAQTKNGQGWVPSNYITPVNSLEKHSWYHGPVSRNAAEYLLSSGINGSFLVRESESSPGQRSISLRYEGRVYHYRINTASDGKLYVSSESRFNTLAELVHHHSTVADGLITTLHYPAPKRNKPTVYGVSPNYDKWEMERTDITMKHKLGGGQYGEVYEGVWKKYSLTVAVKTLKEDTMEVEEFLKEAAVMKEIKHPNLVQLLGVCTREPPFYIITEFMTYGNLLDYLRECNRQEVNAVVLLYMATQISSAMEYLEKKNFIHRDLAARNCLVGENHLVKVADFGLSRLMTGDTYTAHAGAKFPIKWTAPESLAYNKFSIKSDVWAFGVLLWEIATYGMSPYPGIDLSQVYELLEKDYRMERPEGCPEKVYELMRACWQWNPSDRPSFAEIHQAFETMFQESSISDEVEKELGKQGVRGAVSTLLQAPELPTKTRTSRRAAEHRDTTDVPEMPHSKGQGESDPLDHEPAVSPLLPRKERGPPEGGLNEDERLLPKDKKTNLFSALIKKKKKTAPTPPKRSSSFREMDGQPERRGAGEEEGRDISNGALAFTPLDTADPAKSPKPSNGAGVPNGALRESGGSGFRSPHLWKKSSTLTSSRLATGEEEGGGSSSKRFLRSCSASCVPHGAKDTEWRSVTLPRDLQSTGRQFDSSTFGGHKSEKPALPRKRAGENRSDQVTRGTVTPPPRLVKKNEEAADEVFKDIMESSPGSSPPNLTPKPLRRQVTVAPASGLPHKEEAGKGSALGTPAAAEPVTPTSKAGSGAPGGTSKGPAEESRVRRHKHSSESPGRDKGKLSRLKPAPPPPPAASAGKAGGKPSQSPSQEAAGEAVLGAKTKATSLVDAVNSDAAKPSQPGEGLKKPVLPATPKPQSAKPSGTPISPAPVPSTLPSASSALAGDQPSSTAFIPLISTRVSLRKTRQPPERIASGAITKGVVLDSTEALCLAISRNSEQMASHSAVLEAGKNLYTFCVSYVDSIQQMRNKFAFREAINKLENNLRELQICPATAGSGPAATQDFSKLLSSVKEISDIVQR
# [6] = Cytotoxicity against human OVCAR8 cells assessed as inhibition of cell proliferation by SRB assay; format: functional, cell-based; settings: OVCAR-8
# Procedure, shortened: (§1)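 Cell protein measured with sulforhodamine B. NCI/ADR-RES is isogenic with OVCAR-8 but overexpresses P-gp. Values are mean SD of at least three independent experiments.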
# [7] = Cytotoxicity against human NCI-ADR-RES cells assessed as inhibition of cell proliferation by SRB assay; format: functional, cell-based; procedure, shortened: as §1
# [8] = Cell cycle arrest in human OVCAR8 cells assessed as increase in number of cells at G2/M phase at 1 uM after 30 mins by flow cytometry; format: functional, cell-based; settings: OVCAR-8, in the assay text read “after 24 hrs” for “after 30 mins”
# Procedure, shortened: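 OVCAR-8 cells grown in DMEM with 10% heat-inactivated FBS plus penicillin/streptomycin, 37 °C, 5% CO2. Exposed 24 h to 1 μM compound or drug-free medium. Fixed in 70% cold ethanol, RNase-treated (100 μg/mL, 30 min, 37 °C), stained with propidium iodide (100 μg/mL, 30 min, room temperature). 10 000 events per sample read by flow cytometry for G2/M fraction.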
# [9] = test system: A-431; test: Cytotoxicity against human A431 cells assessed as reduction in cell viability after 68 hrs by MTT assay; format: functional, cell-based; settings: A-431, 68 h
SMILES,IC50 [1] [µM],IC50 [2] [µM],IC50 [3] [µM],IC50 [4] [µM],IC50 [5] [µM],EC50 [6] [µM],EC50 [7] [µM],Activity [8],EC50 [9] [µM]
CC(=O)O[C@H]1C(=O)[C@@]2(C)[C@H]([C@H](OC(=O)c3ccccc3)[C@]3(O)C[C@H](OC(=O)[C@H](O)[C@@H](NC(=O)c4ccccc4)c4ccccc4)C(C)=C1C3(C)C)[C@]1(OC(C)=O)CO[C@@H]1C[C@@H]2O [PACLITAXEL],> 10,,> 10,> 10,> 10,0.018,0.013,,
COc1ccc(/C=C\c2cc(OC)c(OC)c(OC)c2)cc1O [COMBRETASTATIN A4],> 10,,> 10,> 10,> 10,0.0055,5,,
COc1cc2ncnc(Nc3cccc(-c4ccccc4)c3)c2cc1OC,> 10,> 20,> 10,> 10,> 10,,,,
c1ccc(-c2csc(Nc3ncnc4cc5c(cc34)OCCO5)n2)cc1,> 10,> 20,> 10,> 10,> 10,,,,
c1ccc(-c2ccnc(Nc3ncnc4cc5c(cc34)OCCO5)n2)cc1,> 10,> 20,> 10,> 10,> 10,,,,
c1ccc(-c2cccc(Nc3ncnc4cc5c(cc34)OCCO5)c2)cc1,,4,,,,0.5,,,
c1ccc(-c2cccc(Nc3ncnc4cc5c(cc34)OCCCO5)c2)cc1,,2.3,,,,0.55,,,0.66
c1ccc(-c2cccc(Nc3ncnc4cc5c(cc34)OCO5)c2)cc1,,1.1,,,,0.03,,Active,

# Further lines, with some results ahead:
IC50 [1] [µM],IC50 [2] [µM],IC50 [3] [µM],IC50 [4] [µM],IC50 [5] [µM],SMILES,EC50 [6] [µM],EC50 [7] [µM],Activity [8],EC50 [9] [µM]
> 10,12,> 10,> 10,> 10,Cl.c1cc(Nc2ncnc3cc4c(cc23)OCCO4)cc(-c2ccco2)c1,,,,
> 10,3,> 10,> 10,> 10,Cl.c1cc(Nc2ncnc3cc4c(cc23)OCCO4)cc(-c2ccc[nH]2)c1,4,3.6,,
> 10,3.2,> 10,> 10,> 10,Cl.c1ccc(-c2cccc(Nc3ncnc4cc5c(cc34)OCCO5)c2)nc1,,,,
> 10,1.2,> 10,> 10,> 10,Cl.c1cc(Nc2ncnc3cc4c(cc23)OCCO4)cc(-c2cccs2)c1,0.01,0.004,Active,
